# Measured values reported in ChEMBL document CHEMBL5512642, “Novel triterpenoid pyrones, phthalimides and phthalates are selectively cytotoxic in CCRF-CEM cancer cells - Synthesis, potency, and mitochondrial mechanism of action” (Eur J Med Chem, 2024).
# Activity calls are given as the source filed them. The calls are words filed in the database; no cut-off is given here.
# Key:
# A549 = assay: Cytotoxicity against human A549 cells assessed as reduction in cell viability incubated for 72 hrs by MTS assay; format: functional, cell-based; details: A549, 72 h
# U2OS = assay: Cytotoxicity against human U2OS cells assessed as reduction in cell viability incubated for 72 hrs by MTS assay; format: functional, cell-based
# HCT-116 = assay: Cytotoxicity against human HCT-116 cells assessed as reduction in cell viability incubated for 72 hrs by MTS assay; format: functional, cell-based; details: HCT-116, 72 h
# [1] = Cytotoxicity against human BJ cells assessed as reduction in cell viability incubated for 72 hrs by MTS assay; format: toxicity, cell-based
# [2] = Cytotoxicity against human MRC5 cells assessed as reduction in cell viability incubated for 72 hrs by MTS assay; format: toxicity, cell-based
# CCRF-CEM [3] = assay: Cytotoxicity against human CCRF-CEM cells assessed as reduction in cell viability incubated for 72 hrs by MTS assay; format: functional, cell-based
# K562 = assay: Cytotoxicity against human K562 cells assessed as reduction in cell viability incubated for 72 hrs by MTS assay; format: functional, cell-based; details: K562, 72 h
# HCT 116 TP53(-/-) = assay: Cytotoxicity against human HCT116-p53-null cells assessed as reduction in cell viability incubated for 72 hrs by MTS assay; format: functional, cell-based
# CCRF-CEM [4] = assay: Induction of apoptosis in human CCRF-CEM cells assessed as late apoptotic cells at 1 time IC50 incubated for 24 hrs by Annexin V and propidium iodide staining based flow cytometry analysis (reference value: 0.5%); format: functional
# [5] = Cytotoxicity against human K562-Tax cells assessed as reduction in cell viability incubated for 72 hrs by MTS assay; format: functional, cell-based
# CCRF-CEM [6] = assay: Induction of apoptosis in human CCRF-CEM cells assessed as early apoptotic cells at 1 time IC50 incubated for 24 hrs by Annexin V and propidium iodide staining based flow cytometry analysis (reference value: 1.4%); format: functional
# [7] = Metabolic stability in human liver microsomes assessed as compound remaining at measured at 15 mins in presence of NADPH by RF-MS analysis; format: ADME, Microsome; details: read-out: Stability
# Procedure, shortened: (§1)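 Human liver microsomes with NADPH cofactor to assess phase I oxidation. Compound remaining sampled at 15, 30 and 60 min; intrinsic clearance derived and categorized. Run in triplicate.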
# [8] = Stability in human plasma assessed as compound remaining measured 120 mins by RF-MS analysis; format: ADME, cell-free; details: read-out: Stability
# Procedure, shortened: (§2)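 Compounds incubated in human plasma in vitro for up to 2 h. Percent remaining sampled at 15, 30, 60 and 120 min. Run in triplicate.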
# [9] = Apparent permeability of the compound across apical to basolateral side in human Caco-2 cells assessed as compound recovery; format: ADME, cell-based; details: read-out: Activity
# Procedure, shortened: (§3)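 Caco-2 and MDCK-MDR1 monolayers; transport measured in both directions, apical→basolateral and basolateral→apical. Efflux ratio taken from the two directions; ER > 2 counted as active efflux. Compound recovery reported. Cell-based permeability runs done in duplicate.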
# [10] = Stability in human plasma assessed as compound remaining measured 60 mins by RF-MS analysis; format: ADME, cell-free; details: read-out: Stability; procedure, shortened: as §2
# CCRF-CEM [11] = assay: Induction of apoptosis in human CCRF-CEM cells assessed as reduction in Bcl-XL expression at 5 time of IC50 incubated for 24 hrs by Western blot analysis; format: functional, cell-based
# Procedure, shortened: (§4)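 Lysate 20 µg protein per lane on SDS-PAGE, transferred to nitrocellulose, blocked in 5% BSA/TBS-Tween. Probed overnight at 4 °C with anti-caspase-3, Bcl-2, Bcl-XL, β-actin, then HRP secondary 1 h. ECL chemiluminescence detection.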
# [12] = Stability in human plasma assessed as compound remaining measured 15 mins by RF-MS analysis; format: ADME, cell-free; details: read-out: Stability; procedure, shortened: as §2
# CCRF-CEM [13] = assay: Induction of apoptosis in human CCRF-CEM cells assessed as late apoptotic cells at 5 time IC50 incubated for 24 hrs by Annexin V and propidium iodide staining based flow cytometry analysis (reference value: 0.5%); format: functional
# CEM-DNR = assay: Cytotoxicity against human CEM-DNR cells assessed as reduction in cell viability incubated for 72 hrs by MTS assay; format: functional, cell-based
# CCRF-CEM [14] = assay: Induction of mitochondrial membrane potential loss in human CCRF-CEM cells assessed as cells with depolarized mitochondria (P2 gate) by measuring green fluorescence intensity at 5 time IC50 incubated for 24 hrs by JC-1 staining based flow cytometry (reference value: 2.1%)
# CCRF-CEM [15] = assay: Induction of apoptosis in human CCRF-CEM cells assessed as viable cells at 5 time IC50 incubated for 24 hrs by Annexin V and propidium iodide staining based flow cytometry analysis (reference value: 98%); format: functional
# [16] = Apparent permeability of the compound in MDCK-MDR1 cells at 10 uM incubated for 1 hr by RF-MS analysis; format: ADME, cell-based, Canis lupus familiaris; details: dog; procedure, shortened: as §3
# CCRF-CEM [17] = assay: Induction of mitochondrial membrane potential loss in human CCRF-CEM cells assessed as cells with depolarized mitochondria (P2 gate) by measuring green fluorescence intensity at 1 time IC50 incubated for 24 hrs by JC-1 staining based flow cytometry (reference value: 2.1%)
# [18] = Stability in human plasma assessed as compound remaining measured 30 mins by RF-MS analysis; format: ADME, cell-free; details: read-out: Stability; procedure, shortened: as §2
# CCRF-CEM [19] = assay: Induction of apoptosis in human CCRF-CEM cells assessed as necrotic cells at 1 time IC50 incubated for 24 hrs by Annexin V and propidium iodide staining based flow cytometry analysis (reference value: 0.1%); format: functional
# CCRF-CEM [20] = assay: Induction of apoptosis in human CCRF-CEM cells assessed as early apoptotic cells at 5 time IC50 incubated for 24 hrs by Annexin V and propidium iodide staining based flow cytometry analysis (reference value: 1.4%); format: functional
# [21] = Metabolic stability in human liver microsomes assessed as compound remaining at measured at 60 mins in presence of NADPH by RF-MS analysis; format: ADME, Microsome; details: read-out: Stability; procedure, shortened: as §1
# CCRF-CEM [22] = assay: Induction of apoptosis in human CCRF-CEM cells assessed as reduction in Bcl-2 expression at 5 time of IC50 incubated for 24 hrs by Western blot analysis; format: functional, cell-based; procedure, shortened: as §4
# CCRF-CEM [23] = assay: Induction of apoptosis in human CCRF-CEM cells assessed as viable cells at 1 time IC50 incubated for 24 hrs by Annexin V and propidium iodide staining based flow cytometry analysis (reference value: 98%); format: functional
# [24] = Plasma protein binding in human assessed as fraction bound at 10 uM by rapid equilibrium dialysis based RF-MS analysis; format: ADME, cell-free; details: read-out: PPB (converted)
# Procedure, shortened: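 Human plasma protein binding measured by equilibrium dialysis and reported as percent fraction bound. Run in triplicate.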
# CCRF-CEM [25] = assay: Induction of apoptosis in human CCRF-CEM cells assessed as reduction in caspase-3 expression at 5 time of IC50 incubated for 24 hrs by Western blot analysis; format: functional, cell-based; procedure, shortened: as §4
# [26] = Apparent permeability of the compound in human Caco-2 cells; format: ADME, cell-based; procedure, shortened: as §3
# [27] = Apparent permeability of the compound across apical to basolateral side in MDCK-MDR1 cells assessed as compound recovery at 10 uM incubated for 1 hr by RF-MS analysis; format: ADME, cell-based, Canis lupus familiaris; details: dog, read-out: Activity; procedure, shortened: as §3
# CCRF-CEM [28] = assay: Induction of apoptosis in human CCRF-CEM cells assessed as necrotic cells at 5 time IC50 incubated for 24 hrs by Annexin V and propidium iodide staining based flow cytometry analysis (reference value: 0.; format: functional
structure (smiles),measurement,setting,value
CC(C)[C@@H]1CC[C@]2(C(=O)O)CC[C@]3(C)[C@H](CC[C@@H]4[C@@]5(C)CC(C(=O)C(F)(F)F)C(=O)C(C)(C)[C@@H]5CC[C@]43C)[C@@H]12 (stereo not given in full),IC50,A549,11 µM
same,IC50,U2OS,25 µM
same,IC50,HCT-116,23 µM
same,IC50 at 72 h,[1],43 µM
same,IC50 at 72 h,[2],46 µM
same,IC50,CCRF-CEM [3],8.6 µM
same,IC50,K562,29 µM
same,IC50,HCT 116 TP53(-/-),26 µM
C=C(C)[C@@H]1CC[C@]2(C(=O)O)CC[C@]3(C)[C@H](CC[C@@H]4[C@@]5(C)CC6=C(C7C(=O)N(c8ccccc8)C(=O)C7C=C6C(F)(F)F)C(C)(C)[C@@H]5CC[C@]43C)[C@@H]12 (stereo not given in full),IC50,A549,9.7 µM
same,Activity,CCRF-CEM [4],3.2%
same,IC50,U2OS,7.6 µM
same,IC50,[5],9.7 µM
same,Activity,CCRF-CEM [6],4.3%
same,remaining at 0.25 h,[7],99%
same,remaining at 2 h,[8],101%
same,recovery,[9],86%
same,remaining at 1 h,[10],95.8%
same,Activity,CCRF-CEM [11],Active
same,remaining at 0.25 h,[12],100%
same,Activity,CCRF-CEM [13],2.9%
same,IC50,CEM-DNR,20 µM
same,Activity,CCRF-CEM [14],2.6%
same,IC50,HCT-116,7.8 µM
same,Activity,CCRF-CEM [15],91.8%
same,IC50 at 72 h,[1],> 50 µM
same,"Papp at 1 h, 10 µM",[16],0.1 ×10⁻⁶ cm/s
same,Activity,CCRF-CEM [17],2%
same,remaining at 0.5 h,[18],92.7%
same,IC50 at 72 h,[2],28 µM
same,Activity,CCRF-CEM [19],0%
same,Activity,CCRF-CEM [20],5.2%
same,remaining at 1 h,[21],79%
same,Activity,CCRF-CEM [22],Active
same,Activity,CCRF-CEM [23],92.5%
same,IC50,CCRF-CEM [3],4.2 µM
same,IC50,K562,25 µM
same,fraction unbound at 10 µM,[24],0.273
same,IC50,HCT 116 TP53(-/-),12 µM
same,Activity,CCRF-CEM [25],Active
same,Papp,[26],0.04 ×10⁻⁶ cm/s
same,"recovery at 1 h, 10 µM",[27],94.1%
same,Activity,CCRF-CEM [28],0.1%
C=C(C)[C@@H]1CC[C@]2(C(=O)O)CC[C@]3(C)[C@H](CC[C@@H]4[C@@]5(C)Cc6c(C(F)(F)F)cc7c(c6C(C)(C)[C@@H]5CC[C@]43C)C(=O)N(c3ccccc3)C7=O)[C@@H]12,IC50,A549,> 50 µM
same,IC50,U2OS,> 50 µM
same,IC50,[5],> 50 µM
same,IC50,CEM-DNR,> 50 µM
same,IC50,HCT-116,> 50 µM
same,IC50 at 72 h,[1],> 50 µM
same,IC50 at 72 h,[2],> 50 µM
same,IC50,CCRF-CEM [3],> 50 µM
same,IC50,K562,> 50 µM
same,IC50,HCT 116 TP53(-/-),> 50 µM
CC(C)[C@@H]1CC[C@]2(C(=O)O)CC[C@]3(C)[C@H](CC[C@@H]4[C@@]5(C)Cc6c(C(F)(F)F)cc7c(c6C(C)(C)[C@@H]5CC[C@]43C)C(=O)N(c3ccccc3)C7=O)[C@@H]12,IC50,A549,> 50 µM
same,IC50,U2OS,> 50 µM
same,IC50,[5],> 50 µM
same,IC50,CEM-DNR,> 50 µM
same,IC50,HCT-116,> 50 µM
same,IC50 at 72 h,[1],> 50 µM
same,IC50 at 72 h,[2],> 50 µM
same,IC50,CCRF-CEM [3],> 50 µM
same,IC50,K562,> 50 µM
same,IC50,HCT 116 TP53(-/-),> 50 µM
C[C@H]1[C@H](C)CC[C@]2(C(=O)O)CC[C@]3(C)C(=CC[C@@H]4[C@@]5(C)CC(C(=O)C(F)(F)F)C(=O)C(C)(C)[C@@H]5CC[C@]43C)[C@H]12 (stereo not given in full),IC50,A549,23 µM
same,IC50,U2OS,> 50 µM
same,IC50,HCT-116,35 µM
same,IC50 at 72 h,[1],> 50 µM
same,IC50 at 72 h,[2],> 50 µM
same,IC50,CCRF-CEM [3],8.3 µM
same,IC50,K562,23 µM
same,IC50,HCT 116 TP53(-/-),43 µM
